Assay results as given in article PMC9720522 (Food Chemistry: X, 2022).
Converted amounts (≈) assume the structure as drawn.

Tests used:
anti-AZN mAb = experiment: indirect ICA; format: binding, mouse; conditions: pork extract; strip reader standard curve
Outline: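 AZN standard spiked into treated pork samples at 8, 4, 2, 1, 0.5, 0.25 and 0 ng/g. A set amount of mAb is added to the sample well and held 5 min at room temperature before strip insertion. The T line is AZL-SA-OVA, the C line mouse IgG, and the conjugate pad AuNP-goat anti-mouse IgG.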

mAb against AZN (35D1D2) = experiment: indirect competitive ELISA; format: binding, mouse; conditions: ic-ELISA; for Cross-reactivity: CR = IC50 of AZN / IC50 of related analyte × 100; for IC50: coating antigen 0.23 and mAb 0.38 µg/mL

Row | SMILES | IC50, indirect ICA (anti-AZN mAb) | Cross-reactivity (mAb against AZN (35D1D2)) | IC50 (mAb against AZN (35D1D2))
1 | O=C(CCCN1CCN(c2ccccn2)CC1)c1ccc(F)cc1 [AZN, Azaperone] | 0.74 ng/g | 100% | 0.35 ng/mL (≈ 1.07 nM)
2 | CC(C)NCC(O)COc1cccc2[nH]c3ccccc3c12 (stereo not drawn) [CAR, carazolol] |  | <0.035% | ˃1000 ng/mL
3 | Cc1cccc(C)c1N=C1NCCCS1 [XYL, xylazine] |  | <0.035% | ˃1000 ng/mL
4 | CN(C)CCCN1c2ccccc2Sc2ccc(Cl)cc21 [CHL, Chlorpromazine] |  | <0.035% | ˃1000 ng/mL
5 | O=C(CCCN1CC=C(n2c(=O)[nH]c3ccccc32)CC1)c1ccc(F)cc1 [DRO, Droperidol] |  | <0.035% | ˃1000 ng/mL
6 | O=C(CCCN1CCC(O)(c2ccc(Cl)cc2)CC1)c1ccc(F)cc1 [HAL, haloperidol] |  | <0.035% | 
